From ChEMBL document CHEMBL4321796, “Proteolysis Targeting Chimeras for the Selective Degradation of Mcl-1/Bcl-2 Derived from Nonselective Target Binding Ligands” (J Med Chem, 2019)
The source made the active and inactive calls. The rule behind the calls is not given here.

What was measured:
[1] = target: Induced myeloid leukemia cell differentiation protein Mcl-1 (Homo sapiens, UniProt Q07820); assay: Inhibition of biotinylated Bim peptide (81 to 106 residues) binding to His-tagged human Mcl-1 expressed in Escherichia coli BL21 (DE3) cells preincubated for 1 hr followed by biotinylated Bim peptide addition measured after 2 hrs by ELISA
Procedure, shortened: (§1)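 Inhibitor serially diluted (100–0.1 µM) from 10 mM DMSO stock, preincubated 1 h with 200 nM His-tagged protein in PBS (final DMSO 4%), then added 2 h to streptavidin plates holding biotin-Bim (plated at 0.09 mg/mL). Incubations at 4 °C. Detection with HRP anti-His, TMB 30 min, H2SO4 stop, A450. IC50 averaged from three independent experiments, with SD.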

[2] = target: Apoptosis regulator Bcl-2 (Homo sapiens, UniProt P10415); assay: Inhibition of biotinylated Bim peptide (81 to 106 residues) binding to His-tagged human Bcl-2 expressed in Escherichia coli BL21 (DE3) cells preincubated for 1 hr followed by biotinylated Bim peptide addition measured after 2 hrs by ELISA; procedure, shortened: as §1
[3] = target: T1, Protein cereblon/Induced myeloid leukemia cell differentiation protein Mcl-1 (Homo sapiens, UniProt Q07820+Q96SW2); assay: Induction of CRBN-mediated Mcl-1 degradation in human HeLa cells assessed as relative abundance at 10 uM after 12 hrs by Western blot analysis (reference value: 1); assay type: cell-based
[4] = target: T1, Protein cereblon/Induced myeloid leukemia cell differentiation protein Mcl-1; assay: Induction of CRBN-mediated Mcl-1 degradation in human HeLa cells assessed as relative abundance at 1 uM after 12 hrs by Western blot analysis (reference value: 1); assay type: cell-based
[5] = target: T2, Protein cereblon/Apoptosis regulator Bcl-2 (Homo sapiens, UniProt P10415+Q96SW2); assay: Induction of CRBN-mediated Bcl-2 degradation in human HeLa cells assessed as relative abundance at 10 uM after 12 hrs by Western blot analysis (reference value: 1); assay type: cell-based
[6] = target: T2, Protein cereblon/Apoptosis regulator Bcl-2; assay: Induction of CRBN-mediated Bcl-2 degradation in human HeLa cells assessed as relative abundance at 1 uM after 12 hrs by Western blot analysis (reference value: 1); assay type: cell-based
[7] = target: T1, Protein cereblon/Induced myeloid leukemia cell differentiation protein Mcl-1; assay: Induction of CRBN-mediated Mcl-1 degradation in human HeLa cells at 10 uM after 12 hrs by Western blot analysis relative to control; assay type: cell-based
[8] = target: T2, Protein cereblon/Apoptosis regulator Bcl-2; assay: Induction of CRBN-mediated Bcl-2 degradation in human HeLa cells at 10 uM after 12 hrs by Western blot analysis relative to control; assay type: cell-based
[9] = target: T1, Protein cereblon/Induced myeloid leukemia cell differentiation protein Mcl-1; assay: Induction of CRBN-mediated Mcl-1 degradation in human HeLa cells assessed as Mcl-1 level at 10 uM after 12 hrs by Western blot analysis; assay type: cell-based
[10] = target: T2, Protein cereblon/Apoptosis regulator Bcl-2; assay: Induction of CRBN-mediated Bcl-2 degradation in human HeLa cells assessed as reduction in Bcl-2 level at 10 uM after 12 hrs by Western blot analysis; assay type: cell-based
NCI-H23 = assay: Cytotoxicity against human H23 cells incubated for 24 hrs by CCK8 assay; assay type: functional, cell-based
Procedure, shortened: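 H23 cells seeded at 4 × 10^4 per mL in RPMI with 10% FBS, L-glutamine and pen/strep. Treated 24 h at various concentrations or with DMSO vehicle (0.05%). Viability read by CCK8 and normalized against cell-free background and untreated cultures; mean ± s.e.m., n=3.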

[11] = target: T1, Protein cereblon/Induced myeloid leukemia cell differentiation protein Mcl-1; assay: Protac activity at CRBN/Mcl-1 in human HeLa cell lysates assessed as ternary complex formation by Western blot analysis based pull-down assay; assay type: subcellular; settings: Lysate
Procedure, shortened: (§2)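 HeLa lysate (25×10^6 cells, 1% Triton X-100 IP buffer), 1 mg total protein, incubated overnight with 1 µg CRBN antibody across a compound concentration gradient. Capture on protein A+G agarose, three Triton washes, boiled in loading buffer. Mcl-1, Bcl-2 and CRBN detected by immunoblotting. n=3 independent samples.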

[12] = target: T2, Protein cereblon/Apoptosis regulator Bcl-2; assay: Protac activity at CRBN/Bcl-2 in human HeLa cell lysates assessed as ternary complex formation by Western blot analysis based pull-down assay; assay type: subcellular; settings: Lysate; procedure, shortened: as §2
[13] = target: T1, Protein cereblon/Induced myeloid leukemia cell differentiation protein Mcl-1; assay: Induction of CRBN-mediated Mcl-1 degradation in human HeLa cells assessed as formation of ubiquitin adducts of Mcl-1 at 1 to 10 uM after 12 hrs by Western blot analysis; assay type: cell-based

Chain of Apoptosis regulator Bcl-2 (P10415 whole entry, the tested form may be a part): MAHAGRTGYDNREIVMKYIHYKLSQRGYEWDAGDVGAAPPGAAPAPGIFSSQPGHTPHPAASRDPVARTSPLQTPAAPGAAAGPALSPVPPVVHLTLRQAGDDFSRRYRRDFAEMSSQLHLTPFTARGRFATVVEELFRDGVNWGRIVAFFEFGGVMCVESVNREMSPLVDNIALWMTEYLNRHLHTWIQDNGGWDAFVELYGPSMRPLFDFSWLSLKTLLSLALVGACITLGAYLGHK
T2 sequence (P10415 whole entry, looked up): as the sequence (P10415 whole entry, the tested form may be a part) above
T2 sequence (Q96SW2 whole entry, looked up): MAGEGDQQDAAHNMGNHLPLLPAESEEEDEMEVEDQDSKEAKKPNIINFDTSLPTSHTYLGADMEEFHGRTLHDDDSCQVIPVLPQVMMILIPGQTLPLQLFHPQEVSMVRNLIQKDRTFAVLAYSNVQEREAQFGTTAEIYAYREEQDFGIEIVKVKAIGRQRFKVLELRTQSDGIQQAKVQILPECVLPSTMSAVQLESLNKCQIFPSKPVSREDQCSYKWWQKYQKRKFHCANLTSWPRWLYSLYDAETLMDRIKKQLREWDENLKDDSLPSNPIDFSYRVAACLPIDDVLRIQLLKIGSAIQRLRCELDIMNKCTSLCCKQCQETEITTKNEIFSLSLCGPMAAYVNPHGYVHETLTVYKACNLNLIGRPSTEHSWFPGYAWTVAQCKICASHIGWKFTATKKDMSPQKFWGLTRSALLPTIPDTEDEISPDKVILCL
Chain of Induced myeloid leukemia cell differentiation protein Mcl-1 (Q07820 whole entry, the tested form may be a part): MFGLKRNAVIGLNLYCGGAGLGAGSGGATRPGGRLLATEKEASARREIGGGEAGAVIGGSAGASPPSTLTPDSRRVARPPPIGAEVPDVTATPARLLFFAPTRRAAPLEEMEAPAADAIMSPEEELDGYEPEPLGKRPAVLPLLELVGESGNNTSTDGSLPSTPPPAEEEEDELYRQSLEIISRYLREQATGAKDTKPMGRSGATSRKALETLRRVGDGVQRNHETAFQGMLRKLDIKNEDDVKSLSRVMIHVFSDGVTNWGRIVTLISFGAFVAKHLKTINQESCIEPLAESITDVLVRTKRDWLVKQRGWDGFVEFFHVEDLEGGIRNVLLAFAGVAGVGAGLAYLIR
T1 sequence (Q07820 whole entry, looked up): as the sequence (Q07820 whole entry, the tested form may be a part) above
T1 sequence (Q96SW2 whole entry, looked up): as the sequence (Q96SW2 whole entry, looked up) above

Structure (SMILES)	IC50 [1] [µM]	IC50 [2] [µM]	fold change (FC) [3]	fold change (FC) [4]	fold change (FC) [5]	fold change (FC) [6]	Activity [7]	Activity [8]	Activity [9]	Activity [10]	Activity [11]	Activity [12]	Activity [13]	Activity (NCI-H23)
O=C(CCCCC(=O)NCCN1C(=O)c2cccc3c(Sc4ccc(Br)cc4)ccc(c23)C1=O)NCCNc1cccc2c1C(=O)N(C1CCC(=O)NC1=O)C2=O (stereo not given)	7.89	15.2	1	1	1	1								
Cc1nn(C)c(COc2ccc(N3CCN(S(=O)(=O)N(C)C)CC3)cc2)c1-c1cccc2c(CCCOc3cccc4ccccc34)c(C(=O)O)n(CCN3CCOCC3)c12														Active
N#CC1=C(NCCC(=O)NCCNc2cccc3c2C(=O)N(C2CCC(=O)NC2=O)C3=O)c2ccc(Sc3ccc(Br)cc3)c3cccc(c23)C1=O (stereo not given)	10.6	10.5	1	1	1	1	< 20%	< 20%						
O=C(CCCCCNc1cccc2c1C(=O)N(C1CCC(=O)NC1=O)C2=O)NCCCCCCNC(=O)CCCCC(=O)NCCN1C(=O)c2cccc3c(Sc4ccc(Br)cc4)ccc(c23)C1=O (stereo not given)	15.1	13.5	0.9	1	0.9	1								
N#CC1=C(NCCC(=O)NCCCCNc2cccc3c2C(=O)N(C2CCC(=O)NC2=O)C3=O)c2ccc(Sc3ccc(Br)cc3)c3cccc(c23)C1=O (stereo not given)	9.95	9.71	0.8	0.9	1	1	< 20%	< 20%						
N#CC1=C(NCCC(=O)NCCCCCC(=O)NCCCCCCNc2cccc3c2C(=O)N(C2CCC(=O)NC2=O)C3=O)c2ccc(Sc3ccc(Br)cc3)c3cccc(c23)C1=O (stereo not given)	16	11.6	1.5	1.2	1	1.1	< 20%	< 20%					inactive	

The next lines start with results.

IC50 [1] [µM]	IC50 [2] [µM]	fold change (FC) [3]	fold change (FC) [4]	fold change (FC) [5]	fold change (FC) [6]	Activity [7]	Activity [8]	Activity [9]	Activity [10]	Activity [11]	Activity [12]	Activity [13]	Structure (SMILES)	Activity (NCI-H23)
2.03	2.31	1		1		inactive	inactive	inactive	inactive				N#CC1=C(C#N)c2ccc(Sc3ccc(Br)cc3)c3cccc(c23)C1=O	
4.45	3.18	1		1		inactive	inactive	inactive	inactive				CC(C)(C)c1ccc(C(=O)NCCN2C(=O)c3cccc4c(Sc5ccc(Br)cc5)ccc(c34)C2=O)cc1	Active
5.4	7.66	1	1	0.9	0.9								O=C(CCCCC(=O)NCCN1C(=O)c2cccc3c(Sc4ccc(Br)cc4)ccc(c23)C1=O)NCCCCCCCCNc1cccc2c1C(=O)N(C1CCC(=O)NC1=O)C2=O (stereo not given)	
7.65	1.94	0.8	0.9	1.1	1	< 20%	< 20%			inactive	inactive		N#CC1=C(NCCC(=O)NCCCCCCNc2cccc3c2C(=O)N(C2CCC(=O)NC2=O)C3=O)c2ccc(Sc3ccc(Br)cc3)c3cccc(c23)C1=O (stereo not given)	
5.95	4.78												COC(=O)CCCCC(=O)NCCN1C(=O)c2cccc3c(Sc4ccc(Br)cc4)ccc(c23)C1=O	
1.51	10	0.9	1	1	1								O=C(CCCCC(=O)NCCN1C(=O)c2cccc3c(Sc4ccc(Br)cc4)ccc(c23)C1=O)NCCCCNc1cccc2c1C(=O)N(C1CCC(=O)NC1=O)C2=O (stereo not given)	
3.46	4.52												COC(=O)CCNC1=C(C#N)C(=O)c2cccc3c(Sc4ccc(Br)cc4)ccc1c23	
2.29	2.24	2.2	1.8	1	1	< 20%	< 20%					inactive	N#CC1=C(NCCC(=O)NCCOCCOCCNc2cccc3c2C(=O)N(C2CCC(=O)NC2=O)C3=O)c2ccc(Sc3ccc(Br)cc3)c3cccc(c23)C1=O (stereo not given)	
